In brackets after ≈: the same amount, converted by molar mass.
Experiments:
Assay type in all cases: functional
[1] = tested on: Staphylococcus haemolyticus; experiment: Antibacterial activity against oxacillin-resistant Staphylococcus haemolyticus 107-1240C isolate after 24 hrs by broth microdilution method
Procedure, shortened: (§1)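 Broth microdilution following NCCLS M7-A6 (2003), with inoculum at the recommended densities. Isolates were placed into panel wells with an autoinoculator and grown in cation-adjusted Mueller-Hinton broth at 35°C in ambient air for overnight to 24 h. Panels were read by eye, and the MIC was taken as no visible growth.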

Enterococcus faecalis [2] = experiment: Antibacterial activity against ampicillin and vancomycin-susceptible Enterococcus faecalis ATCC 29212 after 24 hrs by broth microdilution method; conditions: ATCC 29212, 24 h; procedure, shortened: as §1
Streptococcus pneumoniae [3] = experiment: Antibacterial activity against penicillin-intermediate resistant Streptococcus pneumoniae ATCC 49619 after 24 hrs by broth microdilution method; conditions: ATCC 49619, 24 h; procedure, shortened: as §1
Streptococcus pneumoniae [4] = experiment: Antibacterial activity against penicillin-resistant Streptococcus pneumoniae 33-50B isolate after 24 hrs by broth microdilution method; procedure, shortened: as §1
Corynebacterium jeikeium = experiment: Antibacterial activity against Corynebacterium jeikeium 15-196A isolate after 24 hrs by broth microdilution method
Procedure, shortened: (§2)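 Broth microdilution following NCCLS M7-A6 (2003) inocula; isolates transferred aseptically into panel wells with an autoinoculator; cation-adjusted Mueller-Hinton broth; incubated overnight to 24 h at 35°C in ambient air; panels read by eye, MIC taken as lowest concentration with no visible growth.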

Streptococcus pyogenes = experiment: Antibacterial activity against erythromycin-resistant Streptococcus pyogenes 91-8747 isolate after 24 hrs by broth microdilution method; procedure, shortened: as §1
Streptococcus mitis = experiment: Antibacterial activity against penicillin-resistant Streptococcus mitis 61-2900C isolate after 24 hrs by broth microdilution method; procedure, shortened: as §1
Pseudomonas aeruginosa = experiment: Antibacterial activity against sPseudomonas aeruginosa ATCC 27853 after 24 hrs by broth microdilution method; conditions: ATCC 27853, 24 h; procedure, shortened: as §2
Escherichia coli = experiment: Antibacterial activity against sEscherichia coli ATCC 25922 after 24 hrs by broth microdilution method; conditions: ATCC 25922, 24 h; procedure, shortened: as §2
Staphylococcus [5] = experiment: Antibacterial activity against mupirocin-resistant coagulase negative Staphylococcus 63-18A isolate after 24 hrs by broth microdilution method; procedure, shortened: as §1
Staphylococcus [6] = experiment: Antibacterial activity against quinupristin/dalfopristin-resistant coagulase negative Staphylococcus 90-10840A isolate after 24 hrs by broth microdilution method; procedure, shortened: as §1
Staphylococcus [7] = experiment: Antibacterial activity against coagulase negative linezolid-resistant Staphylococcus 82-1645A isolate after 24 hrs by broth microdilution method; procedure, shortened: as §1
Enterococcus faecalis [8] = experiment: Antibacterial activity against vancomycin-resistant Enterococcus faecalis 48-22D isolate with vanA phenotype after 24 hrs by broth microdilution method; procedure, shortened: as §1
Enterococcus faecalis [9] = experiment: Antibacterial activity against vancomycin-resistant Enterococcus faecalis 82-876D with vanB phenotype isolate after 24 hrs by broth microdilution method; procedure, shortened: as §1
Enterococcus faecalis [10] = experiment: Antibacterial activity against linezolid-resistant Enterococcus faecalis 15-5341 isolate after 24 hrs by broth microdilution method; procedure, shortened: as §1
Enterococcus faecalis [11] = experiment: Antibacterial activity against gentamycin and streptomycin-resistant Enterococcus faecalis 39-11D isolate after 24 hrs by broth microdilution method; procedure, shortened: as §1
Bacillus sp. [12] = experiment: Antibacterial activity against tetracycline-resistant Bacillus sp. 107-1461D isolate after 24 hrs by broth microdilution method; conditions: Bacillus sp. (in: firmicutes); procedure, shortened: as §1
Bacillus sp. [13] = experiment: Antibacterial activity against trimethoprim/sulfamethaxazole-resistant Bacillus sp. 67-1057A isolate after 24 hrs by broth microdilution method; conditions: Bacillus sp. (in: firmicutes); procedure, shortened: as §1
Bacillus sp. [14] = experiment: Antibacterial activity against erythromycin-resistant Bacillus sp. 32-2406A isolate after 24 hrs by broth microdilution method; conditions: Bacillus sp. (in: firmicutes); procedure, shortened: as §1
Streptococcus pneumoniae [15] = experiment: Antibacterial activity against multidrug resistant Streptococcus pneumoniae 68-2307B isolate after 24 hrs by broth microdilution method; procedure, shortened: as §1
Streptococcus pneumoniae [16] = experiment: Antibacterial activity against erythromycin and clindamycin-resistant Streptococcus pneumoniae 4-38B isolate after 24 hrs by broth microdilution method; procedure, shortened: as §1
Streptococcus pneumoniae [17] = experiment: Antibacterial activity against erythromycin-resistant and clindamycin-susceptible Streptococcus pneumoniae 35-405B isolate after 24 hrs by broth microdilution method; procedure, shortened: as §1
Streptococcus pneumoniae [18] = experiment: Antibacterial activity against levofloxacin-resistant Streptococcus pneumoniae 2-2784A isolate after 24 hrs by broth microdilution method; procedure, shortened: as §1
Streptococcus [19] = experiment: Antibacterial activity against erythromycin and clindamycin-resistant beta-haemolytic sStreptococcus 91-526D isolate after 24 hrs by broth microdilution method; procedure, shortened: as §1
Streptococcus [20] = experiment: Antibacterial activity against erythromycin-resistant and clindamycin-susceptible beta-haemolytic sStreptococcus 109-820D isolate after 24 hrs by broth microdilution method; procedure, shortened: as §1
Streptococcus [21] = experiment: Antibacterial activity against levofloxacin-resistant beta-haemolytic sStreptococcus 19-756A isolate after 24 hrs by broth microdilution method; procedure, shortened: as §1
Streptococcus [22] = experiment: Antibacterial activity against mupirocin-resistant viridans group sStreptococcus 32-2395A isolate after 24 hrs by broth microdilution method; procedure, shortened: as §1
Streptococcus [23] = experiment: Antibacterial activity against levafloxacin-resistant viridans group Streptococcus 107-6380A isolate after 24 hrs by broth microdilution method; procedure, shortened: as §1
Streptococcus [24] = experiment: Antibacterial activity against linezolid-resistant viridans group Streptococcus 27-2832A isolate after 24 hrs by broth microdilution method; procedure, shortened: as §1
Streptococcus [25] = experiment: Antibacterial activity against multidrug-resistant viridans group Streptococcus 58-1602D isolate after 24 hrs by broth microdilution method; procedure, shortened: as §1
Staphylococcus aureus [26] = experiment: Antibacterial activity against methicillin-resistant Staphylococcus aureus ATCC 33591 after 24 hrs by broth microdilution method; conditions: ATCC 33591, 24 h; procedure, shortened: as §1
Staphylococcus aureus [27] = experiment: Antibacterial activity against methicillin-resistant Staphylococcus aureus 78-13607A after 24 hrs by broth microdilution method; procedure, shortened: as §1

## CN[C@H](CC(C)C)C(=O)N[C@H]1C(=O)N[C@@H](CC(N)=O)C(=O)N[C@H]2C(=O)N[C@H]3C(=O)N[C@H](C(=O)N[C@H](C(=O)O)c4cc(O)cc(O)c4-c4cc3ccc4O)[C@H](O)c3ccc(c(Cl)c3)Oc3cc2cc(c3O[C@@H]2O[C@H](CO)[C@@H](O)[C@H](O)[C@H]2O[C@H]2C[C@](C)(N)[C@H](O)[C@H](C)O2)Oc2ccc(cc2Cl)[C@H]1O [VANCOMYCIN]
[1]
  MIC: 1 µg/mL (≈ 0.69 µM)
Enterococcus faecalis [2]
  MIC: 1 µg/mL (≈ 0.69 µM)
Streptococcus pneumoniae [3]
  MIC: 1 µg/mL (≈ 0.69 µM)
Streptococcus pneumoniae [4]
  MIC: 1 µg/mL (≈ 0.69 µM)
Corynebacterium jeikeium
  MIC: 1 µg/mL (≈ 0.69 µM)
Streptococcus pyogenes
  MIC: 1 µg/mL (≈ 0.69 µM)
Streptococcus mitis
  MIC: 1 µg/mL (≈ 0.69 µM)
Pseudomonas aeruginosa
  MIC: 1 µg/mL (≈ 0.69 µM)
Escherichia coli
  MIC: 1 µg/mL (≈ 0.69 µM)
Staphylococcus [5]
  MIC: 0.5 µg/mL (≈ 0.345 µM)
Staphylococcus [6]
  MIC: 0.5 µg/mL (≈ 0.345 µM)
Staphylococcus [7]
  MIC: 0.5 µg/mL (≈ 0.345 µM)
Enterococcus faecalis [8]
  MIC: 0.5 µg/mL (≈ 0.345 µM)
Enterococcus faecalis [9]
  MIC: 0.5 µg/mL (≈ 0.345 µM)
Enterococcus faecalis [10]
  MIC: 0.5 µg/mL (≈ 0.345 µM)
Enterococcus faecalis [11]
  MIC: 0.5 µg/mL (≈ 0.345 µM)
Bacillus sp. [12]
  MIC: 0.5 µg/mL (≈ 0.345 µM)
Bacillus sp. [13]
  MIC: 0.5 µg/mL (≈ 0.345 µM)
Bacillus sp. [14]
  MIC: 0.5 µg/mL (≈ 0.345 µM)
Streptococcus pneumoniae [15]
  MIC: 0.5 µg/mL (≈ 0.345 µM)
Streptococcus pneumoniae [16]
  MIC: 0.5 µg/mL (≈ 0.345 µM)
Streptococcus pneumoniae [17]
  MIC: 0.5 µg/mL (≈ 0.345 µM)
Streptococcus pneumoniae [18]
  MIC: 0.5 µg/mL (≈ 0.345 µM)
Streptococcus [19]
  MIC: 0.5 µg/mL (≈ 0.345 µM)
Streptococcus [20]
  MIC: 0.5 µg/mL (≈ 0.345 µM)
Streptococcus [21]
  MIC: 0.5 µg/mL (≈ 0.345 µM)
Streptococcus [22]
  MIC: 0.5 µg/mL (≈ 0.345 µM)
Streptococcus [23]
  MIC: 0.5 µg/mL (≈ 0.345 µM)
Streptococcus [24]
  MIC: 0.5 µg/mL (≈ 0.345 µM)
Streptococcus [25]
  MIC: 0.5 µg/mL (≈ 0.345 µM)

## CO[C@H]1/C=C/O[C@@]2(C)Oc3c(C)c(O)c4c(O)c(c(/C=N/N5CCN(C)CC5)c(O)c4c3C2=O)NC(=O)/C(C)=C\C=C\[C@H](C)[C@H](O)[C@@H](C)[C@@H](O)[C@@H](C)[C@H](OC(C)=O)[C@@H]1C [RIFAMPIN]
Staphylococcus aureus [26]
  MIC: ≤ 0.25 µg/mL
Staphylococcus aureus [27]
  MIC: ≤ 0.25 µg/mL

## CN(C)[C@@H]1C(O)=C(C(N)=O)C(=O)[C@@]2(O)C(O)=C3C(=O)c4c(O)cccc4[C@@](C)(O)[C@H]3C[C@@H]12 [TETRACYCLINE]
Staphylococcus aureus [26]
  MIC: > 8 µg/mL
Staphylococcus aureus [27]
  MIC: ≤ 16 µg/mL

## CC[C@H]1OC(=O)[C@H](C)[C@@H](O[C@H]2C[C@@](C)(OC)[C@@H](O)[C@H](C)O2)[C@H](C)[C@@H](O[C@@H]2O[C@H](C)C[C@H](N(C)C)[C@H]2O)[C@](C)(O)C[C@@H](C)C(=O)[C@H](C)[C@@H](O)[C@]1(C)O [ERYTHROMYCIN]
Staphylococcus aureus [26]
  MIC: > 8 µg/mL
Staphylococcus aureus [27]
  MIC: 0.25 µg/mL (≈ 0.341 µM)
